Experimental data from PubChem BioAssay AID504676 (Southern Research Specialized Biocontainment Screening …, 2011).

Tested on: E. coli EV36 K1 capsule, T7 phage lysis, OD600
Experiment: T7 phage lysis sensitisation by capsule loss, dose response, selectivity assay for bacterial capsule biogenesis inhibitor project, EV36 K1:K-12 hybrid, OD600, set 3 (AID 504676)
Procedure, shortened: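 System: E. coli EV36 K1/K-12 hybrid bacteria / Repeats: four replicate wells / Schedule: 1.5 h pre-phage compound exposure, 3 h post-infection, 37 °C shaking / Evaluation: lysis by OD600 decrease after T7 infection / Technique: OD600 absorbance / Medium: LB growth medium / Doses: dose series from 0.39 to 100 µM final, 1% DMSO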

| SMILES | IC50 |
| --- | --- |
| COc1ccc2nc(NC(=O)c3cccs3)sc2c1 | 5.9 µM |
| COc1ccc2nc(NC(=O)c3ccco3)sc2c1 | 22.9 µM |
